TRPC6 activator: mouse TRPC6 channel activation; HEK293-TRPC6 membrane potential dye fluorescence; active compounds read high; B-score at 10 µM; hit rate 0.13% among 310,000;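 active means B-score of the integrated fluorescence ratio above library mean plus 3 SD, and starting fluorescence ratio within library mean plus 5 SD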;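 further: higher score means more depolarization so channel activation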
Target sequence (Q61143 whole entry, looked up): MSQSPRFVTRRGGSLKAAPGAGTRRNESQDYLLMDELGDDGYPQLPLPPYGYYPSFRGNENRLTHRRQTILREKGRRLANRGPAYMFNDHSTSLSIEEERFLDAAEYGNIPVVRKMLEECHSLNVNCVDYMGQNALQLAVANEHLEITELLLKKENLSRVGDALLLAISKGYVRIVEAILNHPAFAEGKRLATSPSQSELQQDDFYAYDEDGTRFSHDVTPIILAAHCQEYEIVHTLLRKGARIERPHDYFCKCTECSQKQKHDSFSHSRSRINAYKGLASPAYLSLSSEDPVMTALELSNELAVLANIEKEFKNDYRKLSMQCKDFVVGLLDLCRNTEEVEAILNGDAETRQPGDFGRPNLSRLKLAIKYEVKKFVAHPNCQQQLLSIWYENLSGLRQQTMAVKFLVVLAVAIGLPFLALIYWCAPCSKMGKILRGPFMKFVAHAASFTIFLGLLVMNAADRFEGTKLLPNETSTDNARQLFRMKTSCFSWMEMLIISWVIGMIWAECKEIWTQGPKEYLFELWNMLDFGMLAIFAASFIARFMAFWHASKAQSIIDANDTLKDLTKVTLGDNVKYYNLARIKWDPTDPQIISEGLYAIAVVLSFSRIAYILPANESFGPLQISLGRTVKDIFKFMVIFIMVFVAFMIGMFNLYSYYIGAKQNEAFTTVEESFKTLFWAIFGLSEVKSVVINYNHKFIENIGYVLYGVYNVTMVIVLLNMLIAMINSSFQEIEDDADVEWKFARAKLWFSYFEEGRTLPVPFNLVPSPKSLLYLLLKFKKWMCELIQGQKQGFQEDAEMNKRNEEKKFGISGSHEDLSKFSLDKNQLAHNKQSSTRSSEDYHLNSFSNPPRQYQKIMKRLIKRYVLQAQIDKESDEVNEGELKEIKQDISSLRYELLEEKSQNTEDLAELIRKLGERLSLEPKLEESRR
TRPC4 PAM: TRPC4 (mouse) allosteric potentiation; Q9QUQ5; HEK293 TRPC4beta/mu-opioid, DAMGO EC20, Fluo-4 Ca2+ flux; active compounds read high; B-score at 10 µM; hit rate 0.42% among 310,000;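 active means B-score of calcium response area above 5 SD of library B-scores, with initial fluorescence ratio within 5 SD of library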
TRPC6 inhibitor: mouse TRPC6 channel inhibition; Q61143; HEK293-TRPC6, membrane potential dye, ACh-evoked depolarization; active compounds read low; B-score at 10 µM; hit rate 1.1% among 310,000;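 active means B-score under library mean minus 3 SD, initial fluorescence not abnormally high, positive integrated signal ratio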;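 further: B-score derived from integrated fluorescence ratio over the kinetic read; more negative B-score means stronger inhibition of depolarization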
TRPC4 agonist: opens the mouse TRPC4 cation channel | Q9QUQ5 | AID 2237 | hit rate 0.49% among 310,000 | B-score at 10 µM | HEK293 TRPC4beta/mu-opioid, Fluo4 calcium fluorescence; active compounds read high;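 active means B-score above 5 SD of library B-scores, and initial fluorescence ratio not above library mean plus 5 SD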;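 further: positive B-score marks a calcium rise read as TRPC4 activation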
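Material: HEK293 stable line with TRPC4beta plus mu-opioid receptor; technique: Fluo4 calcium-sensitive dye fluorescence, kinetic, 1 Hz baseline; timing: Fluo4 dye loading 45 min at room temperature, 110 s recording; controls: assay buffer as low control, maximal DAMGO as high control; read-out: integrated baseline-normalised fluorescence ratio, converted to per-well B score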
TRPC4 block: inhibitors of mouse TRPC4 channel; Q9QUQ5; HEK293 TRPC4beta/mu-opioid, DAMGO-evoked Fluo4 calcium flux; active compounds read low; B-score at 10 µM; hit rate 0.39% among 300,000;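 active means B-score over 3 SD under the library average, no early fluorescence shift, positive overall ratio signal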
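System: stable TRPC4beta/mu-opioid receptor HEK293 cells; Dosing: single-point compound dosing; Measured by: Fluo4 Ca2+ flux fluorescence; Read-out basis: per-well B score of integrated baseline-normalized Fluo4 ratio.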
TRPC4 spec 2: mouse TRPC4 off-target activity of TRPC6 inhibitors, second screen; inhibition, % at 10 µM; HEK293 TRPC4/MOR, membrane potential dye fluorescence; channel activated by saturating DAMGO dose; hit rate 42% among 920; shares compounds with TRPC6 inhibitor; AID 2776;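 active means compounds whose fluorescence signal differed from control wells by over 3 SD, either direction, in both duplicate plates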
TRPC4 spec: selectivity of TRPC6 inhibitors: effect on mouse TRPC4 | shares compounds with TRPC6 inhibitor | HEK293 TRPC4/mu-opioid, membrane potential fluorescence | activity change, negative = inhibition, % at 10 µM | hit rate 61% among 920 | AID 2777;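 active means rise or fall in signal beyond 3 SD of buffer-only wells in both replicate plates, either sign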;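 further: integrated kinetic ratio of fluorescence range over baseline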
HEK293 MPD ctr 2-1: parental HEK293 nonspecific activity of TRPC6 inhibitors, second screen. hit rate 31% among 920. shares compounds with TRPC6 inhibitor. signal change vs control, % at 10 µM. AID 2779. parental HEK293 membrane potential dye fluorescence; maximal acetylcholine challenge after compound addition;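 active means membrane potential signal moving either way by over 3 SD of the maximum-effect control, in both duplicate plates, meaning non-specific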
HEK293 MPD ctr-1: parental HEK293 nonspecific activity of TRPC6 inhibitors; shares compounds with TRPC6 inhibitor; parental HEK293 membrane potential dye fluorescence; membrane potential signal change, % at 10 µM; hit rate 60% among 920; AID 2780;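 active means membrane potential signal shifting up or down by more than 3 SD of buffer-only wells, on both duplicate plates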
HEK293 MPD ctr-2: counter-screen for TRPC6 modulators: effect in parental HEK293 cells; shares compounds with TRPC6 inhibitor; membrane potential dye fluorescence; membrane potential signal change, % at 10 µM; hit rate 51% among 2,400; AID 488924;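 active means membrane potential signal moves up or down beyond 5 SD from buffer-only wells, on both duplicate plates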
HEK293 MPD ctr 2-2: second check of TRPC6 modulator effects in parental HEK293 cells; shares compounds with TRPC6 inhibitor; membrane potential dye fluorescence; after compound, maximal acetylcholine stimulation; inhibition, % at 10 µM; hit rate 14% among 2,400; AID 488926;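 active means membrane potential signal drops by more than 5 SD from the mean control signal, in both duplicate plates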
TRPC4/MOR mod: selectivity of TRPC6 modulators against mouse TRPC4 | shares compounds with TRPC6 inhibitor | percent change from control (negative = decrease, positive = increase), % at 10 µM | AID 488927 | hit rate 69% among 2,400 | HEK293 TRPC4/mu-opioid, membrane potential fluorescence;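 active means membrane potential signal moved up or down beyond 5 SD of buffer control wells, in both duplicate plates, actives on both sides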
TRPC4/MOR inh 2: second selectivity test of TRPC6 modulators against mouse TRPC4 | shares compounds with TRPC6 inhibitor | HEK293 TRPC4/mu-opioid, membrane potential dye fluorescence; stimulated with maximal-effect DAMGO | inhibition, % at 10 µM | hit rate 55% among 2,400;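 active means drop in membrane potential signal beyond 5 SD of the control wells in both duplicate plates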;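 further: TRPC4 counter screen for TRPC6 hits run under conditions tuned for TRPC6 not TRPC4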
TRPC6 block conf: mouse TRPC6 inhibitor confirmation. shares compounds with TRPC6 inhibitor. HEK293-TRPC6, membrane potential dye, ACh-evoked depolarization. inhibition, % at 10 µM. hit rate 43% among 3,300. AID 488960;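 active means fluorescence ratio falls more than 5 SD below the full-stimulation control mean, in both duplicate runs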;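 further: integrated fluorescence ratio of peak minus minimum over baseline after agonist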
TRPC6 act conf: confirmation of mouse TRPC6 activators; shares compounds with TRPC6 inhibitor; HEK293-TRPC6 membrane potential dye fluorescence, FDSS; activation, % at 10 µM; hit rate 11% among 2,800; AID 488961;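 active means ratio signal rise beyond 5 SD above unstimulated control wells' mean, seen in both duplicate runs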
Each line names hits and unclear results; the compound was inactive in the other large screens (follow-up assays come after a bar, where shown). A selection: hits, their analogues and other compounds. The true share with any hit is near 2.3%.

N#Cc1ccccc1NC(=O)CNc1ccccc1N1CCCCC1	none
O=C(CCC1CCCCC1)NNC(=O)c1cnccn1	none
CCc1ccc(-c2nc(CN3CCC(C(=O)NCCN(CC)c4ccccc4)CC3)c(C)o2)cc1	TRPC6 inhibitor -5.57 | HEK293 MPD ctr-2 inactive | HEK293 MPD ctr 2-2 inactive | TRPC4/MOR mod inactive | TRPC4/MOR inh 2 62.5% | TRPC6 block conf inactive | TRPC6 act conf inactive
Cc1ccc(C)c(N2CCN(C(=O)c3ccc(NS(=O)(=O)c4c(C)noc4C)cc3)CC2)c1	TRPC6 inhibitor -6.5 | HEK293 MPD ctr-2 inactive | HEK293 MPD ctr 2-2 inactive | TRPC4/MOR mod -15.0% | TRPC4/MOR inh 2 50.5% | TRPC6 block conf 74.0% | TRPC6 act conf inactive
CN(c1ccccc1)S(=O)(=O)c1cccc(C(=O)N2CCN(c3ccccn3)CC2)c1	TRPC6 activator 12, TRPC6 inhibitor -7.2 | HEK293 MPD ctr-2 144% | HEK293 MPD ctr 2-2 inactive | TRPC4/MOR mod 38% | TRPC4/MOR inh 2 inactive | TRPC6 block conf 64% | TRPC6 act conf 94%
COc1cc2c(cc1OC)C(c1ccc(-c3ccccc3Cl)o1)=NCC2	TRPC6 inhibitor -6.2 | HEK293 MPD ctr-2 -190% | HEK293 MPD ctr 2-2 inactive | TRPC4/MOR mod -48% | TRPC4/MOR inh 2 52% | TRPC6 block conf 40% | TRPC6 act conf inactive
O=C(COCC(=O)Nc1cccc(C(F)(F)F)c1)Nc1cccc(C(F)(F)F)c1	none
CCCn1nc([N+](=O)[O-])c(C(C#N)c2nc3ccccc3s2)c(Cl)c1=O (stereo not given)	TRPC6 inhibitor -13.2 | HEK293 MPD ctr-2 -209.5% | HEK293 MPD ctr 2-2 inactive | TRPC4/MOR mod -36.0% | TRPC4/MOR inh 2 83.0% | TRPC6 block conf 65.5% | TRPC6 act conf inactive
CCOC(=O)C1(Cc2ccccc2)CCN(Cc2csc(C(C)=O)c2)CC1	none
COc1ccc(CNC(=O)CN2c3ccccc3S(=O)(=O)c3ccccc32)cc1	none
CN(C)CCCN(C(=O)c1ccco1)c1nc2ccc(Cl)cc2s1	TRPC6 inhibitor -6.3 | HEK293 MPD ctr-2 -180% | HEK293 MPD ctr 2-2 inactive | TRPC4/MOR mod -35% | TRPC4/MOR inh 2 76% | TRPC6 block conf 50% | TRPC6 act conf inactive
C[N+]1(C)CCCC(OC(=O)C(O)(c2ccccc2)c2ccccc2)C1 (stereo not given)	TRPC6 inhibitor -13 | TRPC4 spec 2 inactive | TRPC4 spec inactive | HEK293 MPD ctr 2-1 -23% | HEK293 MPD ctr-1 inactive | TRPC6 block conf 94% | TRPC6 act conf inactive
O=C(c1cccs1)N1CCN(c2ncc(C(F)(F)F)cc2Cl)CC1	none
CCOC(=O)c1cc(C)n(-c2c(C)n(C)n(-c3ccccc3)c2=O)c1C	TRPC6 inhibitor -6 | HEK293 MPD ctr-2 inactive | HEK293 MPD ctr 2-2 inactive | TRPC4/MOR mod inactive | TRPC4/MOR inh 2 inactive | TRPC6 block conf inactive | TRPC6 act conf inactive
CN1CCN(CC(O)(c2ccc(Cl)cc2)c2ccc(Cl)cc2)CC1	TRPC6 inhibitor -7.3 | TRPC4 spec 2 inactive | TRPC4 spec 4.3% | HEK293 MPD ctr 2-1 inactive | HEK293 MPD ctr-1 1.8% | TRPC6 block conf inactive | TRPC6 act conf inactive
COc1ccc(Cl)cc1S(=O)(=O)N1CCCC1	none
COc1ccc(N2CCc3c(C)nc4c(OC)cccc4c32)cc1	TRPC6 inhibitor -8 | TRPC4 spec 2 52% | TRPC4 spec -24% | HEK293 MPD ctr 2-1 inactive | HEK293 MPD ctr-1 -320% | TRPC6 block conf 58% | TRPC6 act conf inactive
CSc1ccc(N2C(=O)NC3(CCCCC3)C2=O)cc1	none
CCCNc1nc(-c2ccccc2)c(C(=O)OCC)cc1C#N	none
CS(=O)(=O)NCC(c1ccco1)N1CCN(c2ccc(F)cc2)CC1 (stereo not given)	none
COc1ccccc1Nc1nc(NCCO)c2ccccc2n1	none
Cn1c(SCc2c(Cl)cccc2Cl)nnc1-c1cccs1	TRPC6 inhibitor -6.56 | HEK293 MPD ctr-2 274.5% | HEK293 MPD ctr 2-2 inactive | TRPC4/MOR mod 55.5% | TRPC4/MOR inh 2 inactive | TRPC6 block conf inactive
COC(=O)COc1ccc(S(=O)(=O)N2CCCCC2)cc1[N+](=O)[O-]	TRPC6 inhibitor -5.3 | HEK293 MPD ctr-2 inactive | HEK293 MPD ctr 2-2 inactive | TRPC4/MOR mod inactive | TRPC4/MOR inh 2 44% | TRPC6 block conf inactive | TRPC6 act conf inactive
COc1cc(/C=N/Nc2nncc3ccccc23)cc(OC)c1OC	TRPC6 inhibitor -7.93 | TRPC4 spec 2 inactive | TRPC4 spec -24.9% | HEK293 MPD ctr 2-1 inactive | HEK293 MPD ctr-1 -457.5% | TRPC6 block conf inactive | TRPC6 act conf inactive
CC1CCCN(C(C(=O)NC2CCCCC2)c2cc3c(cc2[N+](=O)[O-])OCO3)C1 (stereo not given)	none
COc1ccc2c(C)c(CC(=O)N3CCN(C(=O)C4COc5ccccc5O4)CC3)c(=O)oc2c1 (stereo not given)	TRPC6 inhibitor -5.3 | HEK293 MPD ctr-2 238% | HEK293 MPD ctr 2-2 inactive | TRPC4/MOR mod 44% | TRPC4/MOR inh 2 inactive | TRPC6 block conf inactive
COc1ccc2c(c1)c(C)cc[n+]2Cc1ccccc1	TRPC6 inhibitor -5.24 | HEK293 MPD ctr-2 -260.5% | HEK293 MPD ctr 2-2 inactive | TRPC4/MOR mod -47.5% | TRPC4/MOR inh 2 51.5% | TRPC6 block conf 48.5% | TRPC6 act conf inactive

Source: PubChem (Johns Hopkins Ion Channel Center)
